Test results reported in ChEMBL document CHEMBL2346611, “Preliminary structure-activity relationships and biological evaluation of novel antitubercular indolecarboxamide derivatives against drug-susceptible and drug-resistant Mycobacterium tuberculosis strains” (J Med Chem, 2013).
≈ marks a conversion by molar mass, not a printed value.

Assays:
Assay type in all cases: functional
[1] = tested on: Mycobacterium tuberculosis; experiment: Antitubercular activity against extensively drug resistant Mycobacterium tuberculosis TF274 by microplate Alamar Blue assay
Method in brief: (§1)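 Mycobacterium tuberculosis strains were used: H37Rv, and clinical strains from KwaZulu-Natal (MDR KZN494 and V2475; XDR TF274 and R506). Growth was read by microplate Alamar Blue assay. MIC is the lowest drug concentration giving at least a 90% reduction of the bacterial growth signal. Values are the average of three individual measurements.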

[2] = tested on: Mycobacterium tuberculosis; experiment: Antitubercular activity against extensively drug resistant Mycobacterium tuberculosis R506 by microplate Alamar Blue assay; method in brief: as §1
[3] = tested on: Mycobacterium tuberculosis; experiment: Antitubercular activity against extensively drug resistant Mycobacterium tuberculosis V2475 by microplate Alamar Blue assay
[4] = tested on: Mycobacterium tuberculosis; experiment: Antitubercular activity against multi drug resistant Mycobacterium tuberculosis KZN494 by microplate Alamar Blue assay; method in brief: as §1

Question: Which results are given for Cc1cc(C)c2cc(C(=O)NC3CCCCC3)[nH]c2c1?
Answer: MIC90 [1]: 0.46 µM (≈ 0.124 µg/mL); MIC90 [2]: 0.46 µM (≈ 0.124 µg/mL); MIC90 [3]: 0.93 µM (≈ 0.251 µg/mL); MIC90 [4]: 3.7 µM (≈ 1 µg/mL)

Question: Which MIC90 [1] does the source give for Cc1cc(C)c2cc(C(=O)NC3CCCCCCC3)[nH]c2c1 here?
Answer: The MIC90 was 0.026 µM (≈ 0.00776 µg/mL).

Question: And the MIC90 [2]?
Answer: Its MIC90 is 0.0067 µM (≈ 0.002 µg/mL).

Question: Which results are given for Cc1cc(C)c2cc(C(=O)NC3CCCCCC3)[nH]c2c1?
Answer: MIC90 [1]: 0.055 µM (≈ 0.0156 µg/mL); MIC90 [2]: 0.055 µM (≈ 0.0156 µg/mL); MIC90 [3]: 0.11 µM (≈ 0.0313 µg/mL); MIC90 [4]: 0.11 µM (≈ 0.0313 µg/mL)
